Assay results taken from ChEMBL document CHEMBL1154832, “Synthesis and antitumor activity of new dihydropyridine thioglycosides and their corresponding dehydrogenated forms” (Eur J Med Chem, 2010).

Assays:
Mus musculus [1] = assay: Acute toxicity in ip dosed Swiss albino mouse xenografted with human HepG2 cells assessed as mortality measured up to two weeks; assay type: organism-based; conditions: in vivo
In short: (§1)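 Adult Swiss albino mice fasted 12 h, randomised into groups of 10. Single i.p. administration at graded doses, 1 ml/kg body weight; controls received vehicle alone. Food and water given immediately after dosing. Mortality followed for up to two weeks. LD50 taken as the dose giving 50% mortality.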

HepG2 = assay: Antitumor activity against human HepG2 cells xenografted in Swiss albino mouse assessed as increase in life span at 10 ug/kg, ip for 10 consecutive days relative to control; assay type: functional
In short: (§2)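 Male Swiss albino mice (20 ± 2 g), acclimatised one week at 25–27 °C, 12 h light/dark. Ascites tumour established by i.p. inoculation of 1 × 10⁶ viable cells. Dosing began 24 h after inoculation, i.p. daily for 10 consecutive days. DMSO vehicle control group; cisplatine 2 mg/kg i.p. for 10 days as reference. Survival time recorded and % increase in life span derived; mean ± SE, n = 10 mice.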

Mus musculus [2] = assay: Acute toxicity in ip dosed Swiss albino mouse inoculated with human HeLa cells assessed as mortality measured up to two weeks; assay type: organism-based; conditions: in vivo; in short: as §1
HeLa = assay: Antitumor activity against human HeLa cells xenografted in Swiss albino mouse assessed as increase in life span at 10 ug/kg, ip for 10 consecutive days relative to control; assay type: functional; in short: as §2

SMILES	LD50 (Mus musculus [1]) [mg/kg]	Activity (HepG2) [%]	LD50 (Mus musculus [2]) [mg/kg]	Activity (HeLa) [%]
CC(=O)O[C@H]1O[C@@H](SC2=C(C#N)C(c3ccc4ccccc4c3)C(C#N)=C(N)N2)[C@H](OC(C)=O)[C@@H](OC(C)=O)[C@H]1OC(=O)O (stereo not given in full)	0.065	38	0.07	31
COc1ccc(C2C(C#N)=C(N)NC(S[C@@H]3O[C@H](OC(C)=O)[C@@H](OC(=O)O)[C@H](OC(C)=O)[C@H]3OC(C)=O)=C2C#N)cc1 (stereo not given in full)	0.15	39	0.16	25
N#CC1=C(N)NC(S[C@@H]2O[C@H](O)[C@H](O)[C@H](O)[C@H]2O)=C(C#N)C1c1ccc2ccccc2c1 (stereo not given in full)	0.13	60	0.12	45
CC(=O)O[C@H]1O[C@@H](Sc2nc(N)c(C#N)c(-c3ccc4ccccc4c3)c2C#N)[C@H](OC(C)=O)[C@@H](OC(C)=O)[C@@H]1OC(C)=O	0.06	49	0.06	40
COc1ccc(C2C(C#N)=C(N)NC(S[C@@H]3O[C@H](O)[C@@H](O)[C@H](O)[C@H]3O)=C2C#N)cc1 (stereo not given in full)	0.11	69	0.095	55
CC(=O)O[C@H]1O[C@@H](SC2=C(C#N)C(c3ccc([N+](=O)[O-])cc3)C(C#N)=C(N)N2)[C@H](OC(C)=O)[C@@H](OC(C)=O)[C@@H]1OC(=O)O (stereo not given in full)	0.085	34	0.07	27
CC(=O)O[C@H]1O[C@@H](SC2=C(C#N)C(c3ccccc3)C(C#N)=C(N)N2)[C@H](OC(C)=O)[C@@H](OC(C)=O)[C@@H]1OC(=O)O (stereo not given in full)	0.08	29	0.075	30
CC(=O)O[C@H]1O[C@@H](Sc2nc(N)c(C#N)c(-c3ccc(Br)cc3)c2C#N)[C@H](OC(C)=O)[C@@H](OC(C)=O)[C@@H]1OC(C)=O	0.065	48	0.075	46
COc1ccc(-c2c(C#N)c(N)nc(S[C@@H]3O[C@H](O)[C@H](O)[C@H](O)[C@H]3O)c2C#N)cc1	0.115	56	0.13	47
COc1ccc(C2C(C#N)=C(N)NC(S[C@@H]3O[C@H](OC(C)=O)[C@H](OC(=O)O)[C@H](OC(C)=O)[C@H]3OC(C)=O)=C2C#N)cc1 (stereo not given in full)	0.06	30	0.065	30
COc1ccc(C2C(C#N)=C(N)NC(S[C@@H]3O[C@H](O)[C@H](O)[C@H](O)[C@H]3O)=C2C#N)cc1 (stereo not given in full)	0.06	63	0.08	44
N#Cc1c(N)nc(S[C@@H]2O[C@H](O)[C@@H](O)[C@H](O)[C@H]2O)c(C#N)c1-c1ccc(Br)cc1	0.105	60	0.12	50
N#Cc1c(N)nc(S[C@@H]2O[C@H](O)[C@H](O)[C@H](O)[C@H]2O)c(C#N)c1-c1ccc2ccccc2c1	0.145	57	0.125	53
COc1ccc(-c2c(C#N)c(N)nc(S[C@@H]3O[C@H](OC(C)=O)[C@H](OC(C)=O)[C@H](OC(C)=O)[C@H]3OC(C)=O)c2C#N)cc1	0.065	48	0.07	47
N#CC1=C(N)NC(S[C@@H]2O[C@H](O)[C@@H](O)[C@H](O)[C@H]2O)=C(C#N)C1c1ccc2ccccc2c1 (stereo not given in full)	0.11	50	0.115	39
N#Cc1c(N)nc(S[C@@H]2O[C@H](O)[C@@H](O)[C@H](O)[C@H]2O)c(C#N)c1-c1ccc2ccccc2c1	0.13	58	0.11	51
CC(=O)O[C@H]1O[C@@H](Sc2nc(N)c(C#N)c(-c3ccc4ccccc4c3)c2C#N)[C@H](OC(C)=O)[C@@H](OC(C)=O)[C@H]1OC(C)=O	0.125	50	0.135	39
CC(=O)O[C@H]1O[C@@H](SC2=C(C#N)C(c3ccccc3)C(C#N)=C(N)N2)[C@H](OC(C)=O)[C@@H](OC(C)=O)[C@H]1OC(=O)O (stereo not given in full)	0.07	34	0.06	30
CC(=O)O[C@H]1O[C@@H](Sc2nc(N)c(C#N)c(-c3ccccc3)c2C#N)[C@H](OC(C)=O)[C@@H](OC(C)=O)[C@H]1OC(C)=O	0.065	43	0.06	38
CC(=O)O[C@H]1O[C@@H](SC2=C(C#N)C(c3ccc(Br)cc3)C(C#N)=C(N)N2)[C@H](OC(C)=O)[C@@H](OC(C)=O)[C@@H]1OC(=O)O (stereo not given in full)	0.09	31	0.09	29
